Active and inactive are the calls of the source. No cut-off for these calls is given here.
Tests used:
Fusarium culmorum = assay: Antimicrobial activity against Fusarium culmorum up to 100 ug/mL; type: functional, organism-based
In short: (§1)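 Minimum inhibitory concentration was measured in a microtiter plate growth bioassay against a panel of human and agricultural fungal pathogens and Gram-positive and Gram-negative bacteria.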

Drechslera = assay: Antimicrobial activity against Drechslera sorokiniana up to 100 ug/mL; type: functional, organism-based; in short: as §1
Aspergillus fumigatus = assay: Antimicrobial activity against Aspergillus fumigatus up to 100 ug/mL; type: functional, organism-based; in short: as §1
Fusarium oxysporum = assay: Antimicrobial activity against Fusarium oxysporum up to 100 ug/mL; type: functional, organism-based; in short: as §1
Pseudomonas savastanoi = assay: Antimicrobial activity against Pseudomonas savastanoi up to 100 ug/mL; type: functional, organism-based; in short: as §1
Heterobasidion annosum = assay: Antimicrobial activity against Heterobasidion annosum up to 100 ug/mL; type: functional, organism-based; in short: as §1
Staphylococcus aureus = assay: Antimicrobial activity against Staphylococcus aureus; type: functional
Pseudomonas syringae = assay: Antimicrobial activity against Pseudomonas syringae pv. syringae; type: functional
Candida albicans = assay: Antimicrobial activity against Candida albicans up to 100 ug/mL; type: functional, organism-based; in short: as §1
Microsporum canis = assay: Antimicrobial activity against Microsporum canis up to 100 ug/mL; type: functional, organism-based; in short: as §1

Row | Compound | Activity (Fusarium culmorum) | Activity (Drechslera) | Activity (Aspergillus fumigatus) | Activity (Fusarium oxysporum) | Activity (Pseudomonas savastanoi) | Activity (Heterobasidion annosum) | MIC (Staphylococcus aureus) [µg/mL] | MIC (Pseudomonas syringae) [µg/mL] | Activity (Candida albicans) | Activity (Microsporum canis)
1 | CCCCCCCC(O)/C=C/C(C)=C/CC(=O)NC[C@H](O)[C@H](C)C(=O)NCC/C=C/C=C/C=C/C(=O)O (mixture of isomers) [PSEUDOTRIENIC ACID B] | inactive | inactive | inactive | inactive | inactive | inactive | 70 | 70 | inactive | inactive
2 | CCCCCCCCCC(O)/C=C/C(C)=C/CC(=O)NC[C@H](O)[C@H](C)C(=O)NCC/C=C/C=C/C=C/C(=O)O (mixture of isomers) [PSEUDOTRIENIC ACID A] | inactive | inactive | inactive | inactive | inactive | inactive | 70 | 70 | inactive | inactive

Source: ChEMBL document CHEMBL1158809, “Pseudotrienic acids A and B, two bioactive metabolites from Pseudomonas sp. MF381-IODS” (2005)
